Experimental data: ChEMBL document CHEMBL3632558, “Synthesis, antimycobacterial and antibacterial activity of l-[(1R,2S)-2-fluorocyclopropyl]naphthyridone derivatives containing an oxime-functionalized pyrrolidine moiety” (2015)
In brackets after ≈: the same amount, converted by molar mass.

Columns and labels:
Assay type in all cases: functional
[1] = tested on: Staphylococcus epidermidis; assay: Antibacterial activity against methicillin-resistant Staphylococcus epidermidis 14-37 after 18 to 24 hrs
Klebsiella pneumoniae [2] = assay: Antibacterial activity against Klebsiella pneumoniae 14-4 after 18 to 24 hrs
Summary of the method: (§1)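 MIC by standard NCCLS reference procedure (M100-S11); lowest concentration of compound inhibiting visible bacterial growth after incubation at 35 °C for 18–24 h, read as complete inhibition of growth. Ciprofloxacin, levofloxacin and moxifloxacin run alongside as reference agents.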

Escherichia coli [3] = assay: Antibacterial activity against Escherichia coli 14-2 after 18 to 24 hrs; summary of the method: as §1
Klebsiella pneumoniae [4] = assay: Antibacterial activity against ESBL-positive Klebsiella pneumoniae 14-19 after 18 to 24 hrs; summary of the method: as §1
Staphylococcus aureus [5] = assay: Antibacterial activity against methicillin-sensitive Staphylococcus aureus 14-4 after 18 to 24 hrs; summary of the method: as §1
Enterococcus faecalis [6] = assay: Antibacterial activity against Enterococcus faecalis 14-1 after 18 to 24 hrs; summary of the method: as §1
Pseudomonas aeruginosa [7] = assay: Antibacterial activity against Pseudomonas aeruginosa 14-15 after 18 to 24 hrs; summary of the method: as §1
Pseudomonas aeruginosa [8] = assay: Antibacterial activity against Pseudomonas aeruginosa 14-19 after 18 to 24 hrs; summary of the method: as §1
Klebsiella pneumoniae [9] = assay: Antibacterial activity against Klebsiella pneumoniae 14-3 after 18 to 24 hrs; summary of the method: as §1
Enterococcus faecium [10] = assay: Antibacterial activity against Enterococcus faecium 14-1 after 18 to 24 hrs; summary of the method: as §1
Pseudomonas aeruginosa [11] = assay: Antibacterial activity against Pseudomonas aeruginosa 14-9 after 18 to 24 hrs; summary of the method: as §1
Klebsiella pneumoniae [12] = assay: Antibacterial activity against ESBL-positive Klebsiella pneumoniae 14-17 after 18 to 24 hrs; summary of the method: as §1
Klebsiella pneumoniae [13] = assay: Antibacterial activity against Klebsiella pneumoniae 14-2 after 18 to 24 hrs; summary of the method: as §1
Staphylococcus aureus [14] = assay: Antibacterial activity against Staphylococcus aureus CMCC 26003 after 18 to 24 hrs; summary of the method: as §1
Staphylococcus aureus [15] = assay: Antibacterial activity against methicillin-sensitive Staphylococcus aureus 14-1 after 18 to 24 hrs; summary of the method: as §1
Enterococcus faecium [16] = assay: Antibacterial activity against Enterococcus faecium 14-6 after 18 to 24 hrs; summary of the method: as §1
Escherichia coli [17] = assay: Antibacterial activity against Escherichia coli 14-1 after 18 to 24 hrs; summary of the method: as §1
Pseudomonas aeruginosa [18] = assay: Antibacterial activity against Pseudomonas aeruginosa 14-14 after 18 to 24 hrs; summary of the method: as §1
Pseudomonas aeruginosa [19] = assay: Antibacterial activity against Pseudomonas aeruginosa ATCC 27853 after 18 to 24 hrs; summary of the method: as §1
[20] = tested on: Staphylococcus epidermidis; assay: Antibacterial activity against methicillin-resistant Staphylococcus epidermidis 14-22 after 18 to 24 hrs
Escherichia coli [21] = assay: Antibacterial activity against Escherichia coli ATCC 25922 after 18 to 24 hrs; summary of the method: as §1
Enterococcus faecium [22] = assay: Antibacterial activity against Enterococcus faecium 14-2 after 18 to 24 hrs; summary of the method: as §1
[23] = tested on: Staphylococcus epidermidis; assay: Antibacterial activity against methicillin-resistant Staphylococcus epidermidis 14-39 after 18 to 24 hrs
[24] = tested on: Mycobacterium tuberculosis; assay: Antimycobacterial activity against Mycobacterium tuberculosis H37Rv ATCC 27294 by alamar blue assay
Summary of the method: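 Microplate Alamar Blue Assay; MIC is the lowest concentration giving ≥90% reduction in fluorescence relative to the mean of replicate bacterium-only controls. MDR strain 6133 is resistant to isoniazid and rifampicin.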

Staphylococcus aureus [25] = assay: Antibacterial activity against methicillin-resistant Staphylococcus aureus 14-5 after 18 to 24 hrs
Klebsiella pneumoniae [26] = assay: Antibacterial activity against ESBL-positive Klebsiella pneumoniae 14-18 after 18 to 24 hrs; summary of the method: as §1
[27] = tested on: Staphylococcus epidermidis; assay: Antibacterial activity against methicillin-resistant Staphylococcus epidermidis 14-21 after 18 to 24 hrs
[28] = tested on: Staphylococcus epidermidis; assay: Antibacterial activity against methicillin-sensitive Staphylococcus epidermidis 14-2 after 18 to 24 hrs; summary of the method: as §1
Staphylococcus aureus [29] = assay: Antibacterial activity against methicillin-sensitive Staphylococcus aureus 14-2 after 18 to 24 hrs; summary of the method: as §1
Staphylococcus aureus [30] = assay: Antibacterial activity against methicillin-resistant Staphylococcus aureus 14-4 after 18 to 24 hrs
Escherichia coli [31] = assay: Antibacterial activity against ESBL-positive Escherichia coli 14-1 after 18 to 24 hrs; summary of the method: as §1
Staphylococcus aureus [32] = assay: Antibacterial activity against methicillin-sensitive Staphylococcus aureus 14-3 after 18 to 24 hrs; summary of the method: as §1
Enterococcus faecalis [33] = assay: Antibacterial activity against Enterococcus faecalis 14-2 after 18 to 24 hrs; summary of the method: as §1
Streptococcus pneumoniae = assay: Antibacterial activity against Streptococcus pneumoniae ATCC 19615 after 18 to 24 hrs; summary of the method: as §1
Klebsiella pneumoniae [34] = assay: Antibacterial activity against Klebsiella pneumoniae 14-1 after 18 to 24 hrs; summary of the method: as §1
Enterococcus faecium [35] = assay: Antibacterial activity against Enterococcus faecium 14-5 after 18 to 24 hrs; summary of the method: as §1
Pseudomonas aeruginosa [36] = assay: Antibacterial activity against Pseudomonas aeruginosa 14-16 after 18 to 24 hrs; summary of the method: as §1
Escherichia coli [37] = assay: Antibacterial activity against ESBL-positive Escherichia coli 14-2 after 18 to 24 hrs; summary of the method: as §1

SMILES	MIC [1] [µg/mL]	MIC (Klebsiella pneumoniae [2]) [µg/mL]	MIC (Escherichia coli [3]) [µg/mL]	MIC (Klebsiella pneumoniae [4]) [µg/mL]	MIC (Staphylococcus aureus [5]) [µg/mL]	MIC (Enterococcus faecalis [6]) [µg/mL]	MIC (Pseudomonas aeruginosa [7]) [µg/mL]	MIC (Pseudomonas aeruginosa [8]) [µg/mL]	MIC (Klebsiella pneumoniae [9]) [µg/mL]	MIC (Enterococcus faecium [10]) [µg/mL]	MIC (Pseudomonas aeruginosa [11]) [µg/mL]	MIC (Klebsiella pneumoniae [12]) [µg/mL]	MIC (Klebsiella pneumoniae [13]) [µg/mL]	MIC (Staphylococcus aureus [14]) [µg/mL]	MIC (Staphylococcus aureus [15]) [µg/mL]	MIC (Enterococcus faecium [16]) [µg/mL]	MIC (Escherichia coli [17]) [µg/mL]	MIC (Pseudomonas aeruginosa [18]) [µg/mL]	MIC (Pseudomonas aeruginosa [19]) [µg/mL]	MIC [20] [µg/mL]	other results
NCC1CN(c2nc3c(cc2F)c(=O)c(C(=O)O)cn3[C@@H]2C[C@@H]2F)C/C1=N\OCc1ccc(F)cc1 (stereo partly specified)	8 (≈ 16 µM)	128 (≈ 255 µM)	64 (≈ 128 µM)	64 (≈ 128 µM)	< 0.008	64 (≈ 128 µM)	16 (≈ 31.9 µM)	16 (≈ 31.9 µM)	64 (≈ 128 µM)	1 (≈ 1.99 µM)	8 (≈ 16 µM)	8 (≈ 16 µM)	> 128	< 0.008	4 (≈ 7.98 µM)	8 (≈ 16 µM)	64 (≈ 128 µM)	16 (≈ 31.9 µM)	4 (≈ 7.98 µM)	8 (≈ 16 µM)	MIC (Escherichia coli [21]): < 0.008 µg/mL; MIC (Enterococcus faecium [22]): 2 µg/mL (≈ 3.99 µM); MIC [23]: 16 µg/mL (≈ 31.9 µM); MIC90 [24]: < 0.25 µg/mL; MIC (Staphylococcus aureus [25]): 16 µg/mL (≈ 31.9 µM); MIC (Klebsiella pneumoniae [26]): 16 µg/mL (≈ 31.9 µM); MIC [27]: 8 µg/mL (≈ 16 µM); MIC [28]: 64 µg/mL (≈ 128 µM); MIC (Staphylococcus aureus [29]): < 0.008 µg/mL; MIC (Staphylococcus aureus [30]): 32 µg/mL (≈ 63.8 µM); MIC (Escherichia coli [31]): 8 µg/mL (≈ 16 µM); MIC (Staphylococcus aureus [32]): < 0.008 µg/mL; MIC (Enterococcus faecalis [33]): < 0.008 µg/mL; MIC (Streptococcus pneumoniae): 0.03 µg/mL (≈ 0.0598 µM); MIC (Klebsiella pneumoniae [34]): 64 µg/mL (≈ 128 µM); MIC (Enterococcus faecium [35]): 8 µg/mL (≈ 16 µM); MIC (Pseudomonas aeruginosa [36]): 16 µg/mL (≈ 31.9 µM); MIC (Escherichia coli [37]): 64 µg/mL (≈ 128 µM)
NCC1CN(c2nc3c(cc2F)c(=O)c(C(=O)O)cn3[C@@H]2C[C@@H]2F)C/C1=N\OCc1ccc(Cl)cc1 (stereo partly specified)	8 (≈ 15.4 µM)	128 (≈ 247 µM)	32 (≈ 61.8 µM)	64 (≈ 124 µM)	0.03 (≈ 0.0579 µM)	32 (≈ 61.8 µM)	8 (≈ 15.4 µM)	8 (≈ 15.4 µM)	64 (≈ 124 µM)	2 (≈ 3.86 µM)	4 (≈ 7.72 µM)	8 (≈ 15.4 µM)	128 (≈ 247 µM)	< 0.008	2 (≈ 3.86 µM)	8 (≈ 15.4 µM)	32 (≈ 61.8 µM)	8 (≈ 15.4 µM)	4 (≈ 7.72 µM)	4 (≈ 7.72 µM)	MIC (Escherichia coli [21]): 0.125 µg/mL (≈ 0.241 µM); MIC (Enterococcus faecium [22]): 2 µg/mL (≈ 3.86 µM); MIC [23]: 8 µg/mL (≈ 15.4 µM); MIC90 [24]: 0.342 µg/mL (≈ 0.66 µM); MIC (Staphylococcus aureus [25]): 32 µg/mL (≈ 61.8 µM); MIC (Klebsiella pneumoniae [26]): 8 µg/mL (≈ 15.4 µM); MIC [27]: 4 µg/mL (≈ 7.72 µM); MIC [28]: 16 µg/mL (≈ 30.9 µM); MIC (Staphylococcus aureus [29]): < 0.008 µg/mL; MIC (Staphylococcus aureus [30]): 16 µg/mL (≈ 30.9 µM); MIC (Escherichia coli [31]): 4 µg/mL (≈ 7.72 µM); MIC (Staphylococcus aureus [32]): 0.015 µg/mL (≈ 0.029 µM); MIC (Enterococcus faecalis [33]): 0.125 µg/mL (≈ 0.241 µM); MIC (Streptococcus pneumoniae): 0.015 µg/mL (≈ 0.029 µM); MIC (Klebsiella pneumoniae [34]): 128 µg/mL (≈ 247 µM); MIC (Enterococcus faecium [35]): 4 µg/mL (≈ 7.72 µM); MIC (Pseudomonas aeruginosa [36]): 8 µg/mL (≈ 15.4 µM); MIC (Escherichia coli [37]): 32 µg/mL (≈ 61.8 µM)
